Published values from different studies.
Compare with care: the assays were run in different laboratories. Values after ≈ are worked out from the molar mass of the structure shown.
Organism: Staphylococcus aureus

CC1(C)CC[C@]2(C(=O)O)CC[C@]3(C)C(=CC[C@@H]4[C@@]5(C)CC[C@H](O)C(C)(C)[C@@H]5CC[C@]43C)[C@@H]2C1 — MIC (microbial growth; USA300): 256 µg/mL (≈ 561 µM)
COC(=O)c1cc(-c2cccc(NC(=S)Nc3ccc(F)cc3F)c2)on1 — MIC (microbial growth, broth dilution; ATCC29213): > 64 µg/mL
CCOC(=O)C1=C(C)N2NC(c3ccccc3O)N(C(Cc3c[nH]c4ccccc34)C(=O)O)C2=NC1c1ccc(Cl)cc1 (centres unmarked) — MBC (microbial killing; drug-resistant strain): 100 µg/mL
Cc1ccc2nc(-c3ccco3)n(Cc3ccccc3)c2c1 — MIC (microbial growth, broth dilution; ATCC43300 MRSA; drug-resistant strain): 128 µg/mL (≈ 444 µM)
COC(=O)c1cc(-c2cccc(NC(=S)Nc3ccc(C)cc3)c2)on1 — MIC (microbial growth, broth dilution; ATCC29213): > 64 µg/mL
CCOc1cc(-c2nc3ccccc3[nH]2)ccc1O — MIC (microbial growth, broth dilution; ATCC43300 MRSA; drug-resistant strain): 256 µg/mL (≈ 1010 µM)
COc1ccccc1Nc1cccc2nccnc12 — EC50 (microbial growth; RN4220): 20 µM
O=C(O)c1cn(C2CC2)c2cc(N3CCNCC3)c(F)cc2c1=O — MIC (microbial growth, broth dilution; ATCC43300 MRSA; drug-resistant strain): 16 µg/mL (≈ 48.3 µM)
CC(=O)Oc1cccc2c1[nH]c1c(C3=C[C@@]4(OC(C)=O)CC/C=C\CCCCN5CC[C@@H]3[C@]3(C[C@@H]6/C=C\CCCCN6[C@H]34)C5)nccc12 — MFC (microbial killing; MRSA; drug-resistant strain): > 20 µg/mL
COC(=O)c1cc(-c2cccc(NC(=S)Nc3ccc(F)cc3)c2)on1 — MIC (microbial growth, broth dilution; ATCC29213): > 64 µg/mL
C=CCn1c(-c2ccc(Cl)c(Cl)c2)nc2ccccc21 — MIC (microbial growth, broth dilution; ATCC43300 MRSA; drug-resistant strain): 64 µg/mL (≈ 211 µM)
O=C(Sc1cccccc1=O)c1ccccc1 — MIC80 (microbial growth, broth dilution; ATCC29213): 13.2 µM (≈ 3.2 µg/mL)
COC(=O)c1cc(-c2cccc(NC(=S)Nc3ccccc3)c2)on1 — MIC (microbial growth, broth dilution; ATCC29213): > 64 µg/mL
CN[C@H](CC(C)C)C(=O)N[C@H]1C(=O)N[C@@H](CC(N)=O)C(=O)N[C@H]2C(=O)N[C@H]3C(=O)N[C@H](C(=O)N[C@H](C(=O)O)c4cc(O)cc(O)c4-c4cc3ccc4O)[C@H](O)c3ccc(c(Cl)c3)Oc3cc2cc(c3O[C@@H]2O[C@H](CO)[C@@H](O)[C@H](O)[C@H]2O[C@H]2C[C@](C)(N)[C@H](O)[C@H](C)O2)Oc2ccc(cc2Cl)[C@H]1O — MBC (microbial killing, broth dilution; NRS107): 1 µM
O=C(O)c1cn(C2CC2)c2cc(N3CCNCC3)c(F)cc2c1=O — MBC (microbial killing): 19 µM
COc1ccc(-c2nc3ccccc3[nH]2)cc1OC — MIC (microbial growth, broth dilution; ATCC43300 MRSA; drug-resistant strain): 256 µg/mL (≈ 1010 µM)
COC(=O)c1cc(-c2cccc(NC(=O)Nc3ccc(F)cc3)c2)on1 — MIC (microbial growth, broth dilution; ATCC29213): > 64 µg/mL
Cc1ccc2nc(-c3ccc([N+](=O)[O-])cc3)n(Cc3ccc(Cl)cc3)c2c1 — MIC (microbial growth, broth dilution; ATCC43300 MRSA; drug-resistant strain): 8 µg/mL (≈ 21.2 µM)
COC(=O)c1cc(-c2cccc(NC(=S)Nc3ccc(F)c(Cl)c3)c2)on1 — MIC (microbial growth, broth dilution; ATCC29213): > 64 µg/mL
O=C(O)c1cn(C2CC2)c2cc(N3CCNCC3)c(F)cc2c1=O — inhibition zone (microbial growth; SG511; 5 µg/mL, 20 h): 25 mm
